Screening results: PubChem BioAssay, several laboratories
Sampled rows, rich in hits. Any-hit rate of the full collection: about 12%.
Wee1 stabilizer: inhibitors of human Wee1 degradation. 220,000 compounds, 1.2% hits. P30291. AID 1321. HeLa Luc-Wee1K328M stability, luciferase luminescence; 100% = proteasome inhibitor MG132 effect. reporter increase, % at 5 µM;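 active = activation above the mean of all tested compounds plus 3 SD, set per screening run, cut at about 8.8% in these data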;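 note: cells exposed to compound for 20 h before luminescence read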
PKD1 inh: PKD1 (human) kinase inhibition; Q15139; PKD1 kinase fluorescence polarization assay; inhibition, % (concentration not given with the values); 200,000 compounds, 0.056% hits; AID 797
Target sequence (Q15139 whole entry, looked up): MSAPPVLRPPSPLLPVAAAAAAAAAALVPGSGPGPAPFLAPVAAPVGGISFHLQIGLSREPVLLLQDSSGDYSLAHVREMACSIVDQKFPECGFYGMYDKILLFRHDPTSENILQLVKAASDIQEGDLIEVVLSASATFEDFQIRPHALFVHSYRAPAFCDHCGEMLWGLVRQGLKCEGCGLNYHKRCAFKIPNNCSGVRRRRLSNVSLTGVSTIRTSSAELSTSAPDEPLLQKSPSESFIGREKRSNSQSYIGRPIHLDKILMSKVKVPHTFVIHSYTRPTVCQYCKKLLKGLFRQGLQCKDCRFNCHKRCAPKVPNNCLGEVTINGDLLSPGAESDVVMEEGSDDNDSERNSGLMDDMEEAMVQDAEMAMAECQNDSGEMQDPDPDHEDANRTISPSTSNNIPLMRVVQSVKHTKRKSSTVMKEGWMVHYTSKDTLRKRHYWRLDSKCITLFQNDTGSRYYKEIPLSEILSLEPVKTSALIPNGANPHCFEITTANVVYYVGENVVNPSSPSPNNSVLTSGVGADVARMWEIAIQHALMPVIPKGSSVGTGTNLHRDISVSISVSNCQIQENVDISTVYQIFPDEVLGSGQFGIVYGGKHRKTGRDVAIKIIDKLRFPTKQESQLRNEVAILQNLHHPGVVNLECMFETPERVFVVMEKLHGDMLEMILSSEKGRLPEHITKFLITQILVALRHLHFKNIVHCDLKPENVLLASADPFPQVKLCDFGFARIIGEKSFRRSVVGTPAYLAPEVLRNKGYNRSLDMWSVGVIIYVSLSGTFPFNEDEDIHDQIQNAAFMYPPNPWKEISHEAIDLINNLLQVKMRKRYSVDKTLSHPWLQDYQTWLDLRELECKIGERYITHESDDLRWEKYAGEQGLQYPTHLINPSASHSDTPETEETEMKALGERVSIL
CHOP inhibitor: blocks CHOP induction under ER stress. CHO-K1 CHOP-promoter luciferase, tunicamycin-induced, 15-18 h. inhibition, % at 10 µM. 220,000 compounds, 3.8% hits;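 active = compounds that reduced the stress-induced luciferase reporter signal by more than about 70% of percent inhibition, limit read from the data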
Rad51 HR inh: Rad51 (human) homologous recombination inhibition; Q06609; hRad51 DNA strand exchange, fluorescence dequenching; inhibition, % at 10 µM; 200,000 compounds, 0.085% hits; AID 1385;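 active = inhibition above 40% at the single screening dose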
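material = hRad51 filaments on single-stranded DNA | reagent = Donor/quencher-labelled 47-bp dsDNA substrate | compound = 10 µM final, single point | schedule = strand-exchange reaction 15 min at room temperature | measured by = fluorescein emission 520 nm, excitation 485 nm | read-out basis = % inhibition versus plate control and blank means | benchmarks = plate controls and plate blanks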
Lmaj promast: Leishmania major promastigote growth inhibition. Leishmania major promastigotes, resazurin fluorescence viability. inhibition, % at 10 µM. 200,000 compounds, 9% hits. AID 1063;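 note: promastigotes grown with compound for 44 hours at 28 °C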
Arbovirus anti: antivirals against arbovirus infection; arbovirus infection cell-based antiviral screen; inhibition, % at 10 µM; 200,000 compounds, 0.37% hits; AID 1251; in the data active = inhibition above about 30%
Each line names hits and unclear results; the compound was inactive in the other large screens. Cut-off read from the data, not from the text of the source, unless noted: active = inhibition above about 50%; inactive = the rest.

CCN(CC)Cc1c(O)ccc2c([N+](=O)[O-])c(C)n(-c3ccc(OC)cc3)c12	Lmaj promast 69
O=C(NNC(=O)c1ccc([N+](=O)[O-])cc1Cl)c1ccncc1	Lmaj promast 84
OCc1ccc(O)c2ncccc12	Lmaj promast 100.3
O=C(Nc1nncs1)c1ccc(S(=O)(=O)c2ccccc2)cc1	Wee1 stabilizer 9.3
COc1ccc2cc3c(N)nn(C(=O)c4ccccc4Cl)c3nc2c1	CHOP inhibitor 77 (no result: PKD1 inh, Lmaj promast, Arbovirus anti)
O=C1OC(c2ccc(F)cc2)=N/C1=C\c1ccc(Br)o1	CHOP inhibitor 73
Cc1cccc(NC(=O)CSc2nnc(-c3n[nH]c4ccccc34)o2)c1	none
Cc1ccc(/C=N/NC(=O)C[n+]2ccccc2)s1	none (no result: PKD1 inh, Lmaj promast, Arbovirus anti)
COc1ccccc1C(=O)C1CCCN(C(=O)CCn2cnnn2)C1 (stereo unspecified)	none (no result: PKD1 inh, Lmaj promast, Arbovirus anti)
O=C(CN1CCN(CCO)CC1)Nc1ccccc1	none
CC(C)C(O)(C#CCN1CCCCCC1)c1ccccc1 (stereo unspecified)	Lmaj promast 82.5
COc1ccc(NC(=O)Cn2nnc(-c3ccccc3NS(=O)(=O)c3ccc(OC)cc3)n2)cc1	Lmaj promast 69
C=CCn1c(SCc2c(C)noc2C)nc2sc3c(c2c1=O)CCCC3	CHOP inhibitor 83
COc1ccc2cc(C(=O)C3CCCN(Cc4cccc(C)n4)C3)ccc2c1 (stereo unspecified)	Lmaj promast 86
COc1ccccc1/C=N/Nc1cc(N(C)C)nc(N(C)C)n1	Lmaj promast 83.6
COc1ccccc1OCCCCCCN1CCOCC1	Lmaj promast 89
COc1ccc(C(=O)NC(=S)Nc2ccc(CN3CCCCC3)cc2)cc1Cl	Lmaj promast 99
Cc1ccccc1C(=O)Nc1cccc(C(=O)N/N=C/c2cc(Cl)cc([N+](=O)[O-])c2O)c1	none (no result: Rad51 HR inh)
N#C/C(=C\c1ccc(O)cc1)C(=O)N1CCCC1	none (no result: PKD1 inh, Lmaj promast, Arbovirus anti)
CC(=O)c1ccc(N2CCN(C(=O)c3cc(-c4cccnc4)nc4ccc(Br)cc34)CC2)cc1	Arbovirus anti 32 (no result: Rad51 HR inh)
O=C(/C=C\c1ccccc1OC(=O)c1ccccc1F)c1cc2ccccc2o1	Lmaj promast 52
Cc1ccccc1Nc1nnc(SCc2nc3ccccc3c(=O)[nH]2)s1	none
O=C(O)C1CC=CCC1C(=O)Nc1ccc(N2CCN(Cc3ccccc3)CC2)cc1 (stereo unspecified)	none
CC(C)[C@H](NC(=O)c1ccccc1Cl)C(=O)NC1CCCCCC1	none
C=CCc1c(C)nc(-c2ccccc2)nc1Nc1ccccc1O	Lmaj promast 61.5
CC(=O)c1ccccc1OCC(O)CN1CCN(CCN2C(=O)c3cccc4cccc(c34)C2=O)CC1 (stereo unspecified)	Lmaj promast 99 (no result: Rad51 HR inh)
CCCOC(=S)Nc1ccccc1	none
O=C(C1=C[C@H](c2csc3ccccc23)C[C@H](OCc2ccc(CO)cc2)O1)N1CCN(Cc2ccc3c(c2)OCO3)CC1	Lmaj promast 66
Cc1nc(/N=C(\N)NC(=O)N2c3ccccc3Sc3ccccc32)nc2ccccc12	Lmaj promast 97
CCSC1=C(C#N)C(c2cccs2)C(C(=O)OC)=C(C)N1 (stereo unspecified)	none
Cc1cc(=O)oc2cc(OCC(O)CN3CCN(c4ccc(F)cc4)CC3)ccc12 (stereo unspecified)	none (no result: CHOP inhibitor)
CCOC(=O)C1=C(C)N(c2ccccc2)C(=O)NC1c1cccc([N+](=O)[O-])c1 (stereo unspecified)	Lmaj promast 95 (no result: Rad51 HR inh)
CCOC(=O)C1CCN(C(=O)COc2ccc(S(=O)(=O)N3CCCC3)cc2C)CC1	none
O=C(CCN1C(=O)c2cccc([N+](=O)[O-])c2C1=O)Nc1nccs1	none
CC(=O)N1CCN(c2ccc(NCc3ccc(C)s3)cc2)CC1	none
CN(C(=O)OC(C)(C)C)c1ccc(-c2nc3ccccc3s2)cc1	none (no result: Wee1 stabilizer, PKD1 inh, CHOP inhibitor, Lmaj promast, Arbovirus anti)
COCCn1c(SCC(=O)N2CC(=O)Nc3ccccc32)nc2ccccc21	Lmaj promast 52
O=S(=O)(NCC(c1cccnc1)N1CCN(Cc2ccccc2)CC1)c1ccccc1 (stereo unspecified)	Lmaj promast 83
CCOC(=O)CSc1nc(-c2ccccc2)ns1	none
CCN(c1ccccc1)S(=O)(=O)c1ccc(Cl)c(NC(=O)CN(C)C2CCN(C)CC2)c1	none (no result: PKD1 inh, Lmaj promast, Arbovirus anti)
CCN(CC)CC(=O)Nc1c(C)cccc1C	none
CCOC(=O)N1CCN(C(=O)CN(Cc2ccc(Cl)cc2)S(=O)(=O)c2ccc(C)cc2)CC1	Lmaj promast 93
COc1ccc2c(c1)C(=NN)c1cc(OC)ccc1-2	none
Cc1cccc(C)c1NC1=NCCCCC1	none
Cc1ccc(C(=O)N/N=C\c2ccc([N+](=O)[O-])o2)cn1	none (no result: PKD1 inh, Lmaj promast, Arbovirus anti)
Cc1cc(C)n(-c2ccc(C(=O)N3CCC(CO)(Cc4ccccc4)CC3)cc2)n1	none
O=C(NCCN1CCOCC1)c1cc(Cl)ccc1[N+](=O)[O-]	none
O=C(O)CNS(=O)(=O)c1ccc(C2CCCCC2)cc1	none
Cc1nc(SC2CC(=O)N(c3cc(Cl)cc(Cl)c3)C2=O)nc2c1CCCC2 (stereo unspecified)	CHOP inhibitor 95
O=C(O)C1Nc2c(O)cc(Cl)c([N+](=O)[O-])c2C2C=CCC12 (stereo unspecified)	none
Cc1cccn2c(=O)c(/C=C(\C#N)S(=O)(=O)c3ccccc3)c(Oc3ccc(Cl)cc3)nc12	none
COC(=O)c1cc(=O)n(Cc2cccs2)c(=NCc2cccs2)s1	none
Cn1c(C2CCCCC2)nc2c1c(=O)[nH]c(=O)n2Cc1ccccc1	CHOP inhibitor 72
O=C(O)c1cn[nH]c1-c1cccc([N+](=O)[O-])c1	none (no result: Rad51 HR inh)
Cc1cccnc1Nc1nc(-c2ccccn2)cs1	Lmaj promast 100
COC(=O)CC1C(=O)NCCN1C(=O)CSc1nc2ccccc2c(=O)n1CC(C)C (stereo unspecified)	none
COc1ccc(-n2c(C)cc(/C=C3\SC(=S)N(Cc4ccco4)C3=O)c2C)cc1	Lmaj promast 67.6
O=C(NCc1ccco1)c1nc2nc(-c3cccs3)cc(C(F)(F)F)n2n1	none
Cc1ccc(C(CC(=O)NCCCN(C)C)c2ccc(OC(C)C)cc2)cc1 (stereo unspecified)	none (no result: PKD1 inh, Rad51 HR inh, Lmaj promast, Arbovirus anti)
O=C(O)CCSc1nnc(-c2ccc3c(c2)OCO3)o1	CHOP inhibitor 86
Cc1nc2scc(-c3ccc(C(C)(C)C)cc3)c2c(=O)n1N	CHOP inhibitor 76
COc1ccc(/C(C)=N\NC(=O)c2ccc3c(c2)OCO3)cc1OC	none
Cc1ccc(C(=O)c2oc3ccccc3c2NC(=O)c2cc(-c3ccccc3O)n[nH]2)cc1	none (no result: Rad51 HR inh)
Brc1ccccc1OCCOCCOc1cccc2cccnc12	none
CCOC(=O)Nc1ccc(C(=O)Oc2ccccc2)c(O)c1	Wee1 stabilizer 10
CC(OC(=O)c1ccccc1Nc1ccc(SC(F)F)cc1)C(N)=O (stereo unspecified)	Lmaj promast 55
Cc1cc(Br)c(OCC(=O)NN)c2c1CCC2	none (no result: PKD1 inh, Lmaj promast, Arbovirus anti)
Cc1ccsc1/C=C(\C(=O)c1ccc(OC(C)C)cc1)c1nc2ccccc2o1	Lmaj promast 100.1 (no result: Rad51 HR inh)
